Assay results published in ChEMBL document CHEMBL2311431, “Synthesis and biological evaluation of some 5-arylidene-2-(1,3-thiazol-2-ylimino)-1,3-thiazolidin-4-ones as dual anti-inflammatory/antimicrobial agents” (Bioorg Med Chem, 2013).
In brackets after ≈: the same amount, converted by molar mass.

Key:
Mus musculus [1] = assay: Acute toxicity in AKR mouse up to 0.5 mmol/kg, ip; format: organism-based; conditions: in vivo
Mus musculus [2] = assay: Antiinflammatory activity in AKR mouse assessed as inhibition of carrageenan-induced paw edema at 0.01 mmol/kg, ip measured after 3.5 hrs of carrageenan-challenge; format: functional
In short: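 AKR mice of both sexes (pregnant females excluded), 6-10 per group, fasted during the experiment. Edema induced by intradermal 0.05 mL of 2% carrageenin into the right hind paw. Compound given at 0.01 mmol/kg ip, suspended in water with Tween-80, at the same time as carrageenin.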

[3] = target: T1, Prostaglandin G/H synthase 1 (Ovis aries) (UniProt P05979); assay: Inhibition of ovine COX1 assessed as inhibition of PGF2a production by enzyme immunoassay; parameters: concentration or dose not given beside the values; conditions: concentration not given here
T1 sequence (whole entry): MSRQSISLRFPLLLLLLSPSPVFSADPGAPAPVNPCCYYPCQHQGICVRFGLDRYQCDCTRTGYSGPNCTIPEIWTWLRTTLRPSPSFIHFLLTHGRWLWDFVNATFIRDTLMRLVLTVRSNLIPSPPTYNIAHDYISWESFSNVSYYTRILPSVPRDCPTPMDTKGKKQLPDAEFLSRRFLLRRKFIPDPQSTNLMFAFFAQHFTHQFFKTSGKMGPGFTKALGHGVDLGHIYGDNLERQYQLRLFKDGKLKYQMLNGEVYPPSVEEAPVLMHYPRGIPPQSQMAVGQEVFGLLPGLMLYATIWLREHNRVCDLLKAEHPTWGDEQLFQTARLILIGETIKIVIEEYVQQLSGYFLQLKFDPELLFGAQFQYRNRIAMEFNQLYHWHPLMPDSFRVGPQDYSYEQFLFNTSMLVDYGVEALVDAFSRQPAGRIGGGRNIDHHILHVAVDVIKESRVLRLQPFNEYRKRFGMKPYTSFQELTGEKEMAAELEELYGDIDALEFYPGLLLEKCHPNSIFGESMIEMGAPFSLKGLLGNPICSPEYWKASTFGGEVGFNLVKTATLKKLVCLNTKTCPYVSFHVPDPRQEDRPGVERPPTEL
In short: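 Ovine COX-1 from a commercial screening kit, tested with 0.1 µM arachidonic acid, which is below the saturating level. COX-derived PGH2 is reduced by SnCl2 to PGF2a, quantified by enzyme immunoassay with a broad prostaglandin antibody. At least triplicate.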

[4] = Inhibition of soybean lipoxygenase assessed as inhibition of sodium linolate conversion to 13-hydroperoxylinoleic acid after 4 mins by spectrophotometry; parameters: species or system Glycine max; conditions: read-out: IC50
Aspergillus niger [5] = assay: Fungicidal activity against Aspergillus niger ATCC 6275 after 72 hrs by serial subcultivation method; format: functional; conditions: ATCC 6275, 72 h
Aspergillus niger [6] = assay: Antifungal activity against Aspergillus niger ATCC 6275 after 72 hrs by serial dilution technique; format: functional; conditions: ATCC 6275, 72 h
In short: (§1)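 Serial dilution in malt broth; compounds from 1 mg/ml stocks in 5% DMSO; 72 h at 28 °C. MIC is the lowest concentration with no visible growth under a binocular microscope. Run in duplicate, repeated three times.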

Aspergillus fumigatus [7] = assay: Fungicidal activity against Aspergillus fumigatus after 72 hrs by serial subcultivation method; format: functional
Aspergillus flavus [8] = assay: Fungicidal activity against Aspergillus flavus ATCC 9643 after 72 hrs by serial subcultivation method; format: functional; conditions: ATCC 9643, 72 h
Trichoderma viride [9] = assay: Fungicidal activity against Trichoderma viride IAM 5061 after 72 hrs by serial subcultivation method; format: functional; conditions: IAM 5061, 72 h
Penicillium ochrochloron [10] = assay: Fungicidal activity against Penicillium ochrochloron ATCC 9112 after 72 hrs by serial subcultivation method; format: functional; conditions: ATCC 9112, 72 h
Aspergillus flavus [11] = assay: Antifungal activity against Aspergillus flavus ATCC 9643 after 72 hrs by serial dilution technique; format: functional; conditions: ATCC 9643, 72 h; in short: as §1
Talaromyces funiculosus [12] = assay: Fungicidal activity against Penicillium funiculosum ATCC 36839 after 72 hrs by serial subcultivation method; format: functional; conditions: ATCC 36839, 72 h
Aspergillus fumigatus [13] = assay: Antifungal activity against Aspergillus fumigatus after 72 hrs by serial dilution technique; format: functional; in short: as §1
Trichoderma viride [14] = assay: Antifungal activity against Trichoderma viride IAM 5061 after 72 hrs by serial dilution technique; format: functional; conditions: IAM 5061, 72 h; in short: as §1
Penicillium ochrochloron [15] = assay: Antifungal activity against Penicillium ochrochloron ATCC 9112 after 72 hrs by serial dilution technique; format: functional; conditions: ATCC 9112, 72 h; in short: as §1
Talaromyces funiculosus [16] = assay: Antifungal activity against Penicillium funiculosum ATCC 36839 after 72 hrs by serial dilution technique; format: functional; conditions: ATCC 36839, 72 h; in short: as §1
Escherichia coli [17] = assay: Bactericidal activity against Escherichia coli ATCC 35210 after 72 hrs by serial subcultivation method; format: functional; conditions: ATCC 35210, 72 h
Pseudomonas aeruginosa [18] = assay: Bactericidal activity against Pseudomonas aeruginosa ATCC 27853 after 72 hrs by serial subcultivation method; format: functional; conditions: ATCC 27853, 72 h
Listeria monocytogenes [19] = assay: Bactericidal activity against Listeria monocytogenes NCTC 7973 after 72 hrs by serial subcultivation method; format: functional; conditions: NCTC 7973, 72 h
Bacillus cereus [20] = assay: Bactericidal activity against Bacillus cereus clinical isolate after 72 hrs by serial subcultivation method; format: functional
Micrococcus flavus [21] = assay: Bactericidal activity against Micrococcus flavus ATCC 10240 after 72 hrs by serial subcultivation method; format: functional; conditions: ATCC 10240, 72 h
Staphylococcus aureus [22] = assay: Bactericidal activity against Staphylococcus aureus ATCC 6538 after 72 hrs by serial subcultivation method; format: functional; conditions: ATCC 6538, 72 h
Escherichia coli [23] = assay: Antibacterial activity against Escherichia coli ATCC 35210 after 24 hr by microdilution test; format: functional; conditions: ATCC 35210, 24 h
In short: (§2)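 Broth microdilution in LB medium, about 1.0×10^4 cfu per well; compounds from 1 mg/ml stocks in 5% DMSO. Incubated 24 h. MIC is the lowest concentration with no visible growth under a binocular microscope. Run in duplicate, repeated three times.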

Listeria monocytogenes [24] = assay: Antibacterial activity against Listeria monocytogenes NCTC 7973 after 24 hr by microdilution test; format: functional; conditions: NCTC 7973, 24 h; in short: as §2
Pseudomonas aeruginosa [25] = assay: Antibacterial activity against Pseudomonas aeruginosa ATCC 27853 after 24 hr by microdilution test; format: functional; conditions: ATCC 27853, 24 h; in short: as §2
Micrococcus flavus [26] = assay: Antibacterial activity against Micrococcus flavus ATCC 10240 after 24 hr by microdilution test; format: functional; conditions: ATCC 10240, 24 h; in short: as §2
Bacillus cereus [27] = assay: Antibacterial activity against Bacillus cereus clinical isolate after 24 hr by microdilution test; format: functional; in short: as §2
Staphylococcus aureus [28] = assay: Antibacterial activity against Staphylococcus aureus ATCC 6538 after 24 hr by microdilution test; format: functional; conditions: ATCC 6538, 24 h; in short: as §2

## O=C1N/C(=N\c2nc(-c3ccccc3)cs2)S/C1=C\c1ccccc1
Mus musculus [1]
  Activity: Non-toxic
Mus musculus [2]
  inhibition in vivo at 10 µmol/kg: 59.3%
[3]
  inhibition: 67%
[4]
  IC50: 66 µM
Aspergillus niger [5]
  MFC: 25.2 µM (≈ 9.16 µg/mL)
Aspergillus niger [6]
  MIC: 19 µM (≈ 6.91 µg/mL)
Aspergillus fumigatus [7]
  MFC: 25.2 µM (≈ 9.16 µg/mL)
Aspergillus flavus [8]
  MFC: 25.2 µM (≈ 9.16 µg/mL)
Trichoderma viride [9]
  MFC: 25.2 µM (≈ 9.16 µg/mL)
Penicillium ochrochloron [10]
  MFC: 25.2 µM (≈ 9.16 µg/mL)
Aspergillus flavus [11]
  MIC: 19 µM (≈ 6.91 µg/mL)
Talaromyces funiculosus [12]
  MFC: 25.2 µM (≈ 9.16 µg/mL)
Aspergillus fumigatus [13]
  MIC: 19 µM (≈ 6.91 µg/mL)
Trichoderma viride [14]
  MIC: 12.6 µM (≈ 4.58 µg/mL)
Penicillium ochrochloron [15]
  MIC: 19 µM (≈ 6.91 µg/mL)
Talaromyces funiculosus [16]
  MIC: 19 µM (≈ 6.91 µg/mL)
Escherichia coli [17]
  MBC: 108 µM (≈ 39.3 µg/mL)
Pseudomonas aeruginosa [18]
  MBC: 108 µM (≈ 39.3 µg/mL)
Listeria monocytogenes [19]
  MBC: 27 µM (≈ 9.81 µg/mL)
Bacillus cereus [20]
  MBC: 27 µM (≈ 9.81 µg/mL)
Micrococcus flavus [21]
  MBC: 27 µM (≈ 9.81 µg/mL)
Staphylococcus aureus [22]
  MBC: 108 µM (≈ 39.3 µg/mL)
Escherichia coli [23]
  MIC: 54 µM (≈ 19.6 µg/mL)
Listeria monocytogenes [24]
  MIC: 27 µM (≈ 9.81 µg/mL)
Pseudomonas aeruginosa [25]
  MIC: 27 µM (≈ 9.81 µg/mL)
Micrococcus flavus [26]
  MIC: 27 µM (≈ 9.81 µg/mL)
Bacillus cereus [27]
  MIC: 6.8 µM (≈ 2.47 µg/mL)
Staphylococcus aureus [28]
  MIC: 54 µM (≈ 19.6 µg/mL)

## Cc1csc(/N=C2\NC(=O)/C(=C/c3ccc(Cl)cc3)S2)n1
Mus musculus [1]
  Activity: Non-toxic
Mus musculus [2]
  inhibition in vivo at 10 µmol/kg: 42%
[3]
  inhibition: 74%
[4]
  IC50: 76 µM
Aspergillus niger [5]
  MFC: 15.2 µM (≈ 5.1 µg/mL)
Aspergillus niger [6]
  MIC: 15.2 µM (≈ 5.1 µg/mL)
Aspergillus fumigatus [7]
  MFC: 15.2 µM (≈ 5.1 µg/mL)
Aspergillus flavus [8]
  MFC: 15.2 µM (≈ 5.1 µg/mL)
Trichoderma viride [9]
  MFC: 15.2 µM (≈ 5.1 µg/mL)
Penicillium ochrochloron [10]
  MFC: 15.2 µM (≈ 5.1 µg/mL)
Aspergillus flavus [11]
  MIC: 15.2 µM (≈ 5.1 µg/mL)
Talaromyces funiculosus [12]
  MFC: 15.2 µM (≈ 5.1 µg/mL)
Aspergillus fumigatus [13]
  MIC: 15.2 µM (≈ 5.1 µg/mL)
Trichoderma viride [14]
  MIC: 7.6 µM (≈ 2.55 µg/mL)
Penicillium ochrochloron [15]
  MIC: 7.6 µM (≈ 2.55 µg/mL)
Talaromyces funiculosus [16]
  MIC: 7.6 µM (≈ 2.55 µg/mL)
Escherichia coli [17]
  MBC: 240 µM (≈ 80.6 µg/mL)
Pseudomonas aeruginosa [18]
  MBC: 120 µM (≈ 40.3 µg/mL)
Listeria monocytogenes [19]
  MBC: 60 µM (≈ 20.2 µg/mL)
Bacillus cereus [20]
  MBC: 30 µM (≈ 10.1 µg/mL)
Micrococcus flavus [21]
  MBC: 60 µM (≈ 20.2 µg/mL)
Staphylococcus aureus [22]
  MBC: 240 µM (≈ 80.6 µg/mL)
Escherichia coli [23]
  MIC: 120 µM (≈ 40.3 µg/mL)
Listeria monocytogenes [24]
  MIC: 30 µM (≈ 10.1 µg/mL)
Pseudomonas aeruginosa [25]
  MIC: 30 µM (≈ 10.1 µg/mL)
Micrococcus flavus [26]
  MIC: 30 µM (≈ 10.1 µg/mL)
Bacillus cereus [27]
  MIC: 30 µM (≈ 10.1 µg/mL)
Staphylococcus aureus [28]
  MIC: 120 µM (≈ 40.3 µg/mL)
